ChEMBL document CHEMBL1212832, “Antiprotozoal steroidal saponins from the marine sponge Pandaros acanthifolium” (J Nat Prod, 2010)
Activity calls are given as the source filed them. The rule behind the calls is not given here.

How the values were obtained:
[1] = biological target: T1, 3-oxoacyl-acyl-carrier protein reductase (Plasmodium falciparum) (UniProt Q965D6); assay: Inhibition of Plasmodium falciparum recombinant FabG at 20 ug/mL by spectrophotometric analysis
T1 sequence (whole entry): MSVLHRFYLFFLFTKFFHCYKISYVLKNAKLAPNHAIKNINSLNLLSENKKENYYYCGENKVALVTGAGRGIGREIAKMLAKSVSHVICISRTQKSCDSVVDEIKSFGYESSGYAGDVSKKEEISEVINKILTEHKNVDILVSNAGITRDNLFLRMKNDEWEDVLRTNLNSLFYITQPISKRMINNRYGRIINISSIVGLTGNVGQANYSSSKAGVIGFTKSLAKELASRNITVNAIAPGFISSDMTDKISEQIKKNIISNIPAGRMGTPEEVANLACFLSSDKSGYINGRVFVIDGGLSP

[2] = Inhibition of Plasmodium falciparum recombinant FabI at 20 ug/mL by spectrophotometric analysis
[3] = biological target: T2, Fatty acid synthase (Plasmodium falciparum) (UniProt Q965D7); assay: Inhibition of Plasmodium falciparum recombinant FabZ at 20 ug/mL by spectrophotometric analysis
T2 sequence (whole entry): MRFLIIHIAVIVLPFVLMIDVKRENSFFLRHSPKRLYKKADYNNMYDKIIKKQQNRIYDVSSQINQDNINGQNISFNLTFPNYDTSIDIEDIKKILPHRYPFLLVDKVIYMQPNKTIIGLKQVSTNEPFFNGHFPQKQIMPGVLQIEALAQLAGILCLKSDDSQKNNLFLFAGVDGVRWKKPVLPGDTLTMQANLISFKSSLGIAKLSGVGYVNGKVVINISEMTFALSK

Trypanosoma cruzi = assay: Trypanocidal activity against trypomastigote form of Trypanosoma cruzi Tulahuen infected in rat L6 cells after 96 hrs; format: functional, organism-based; settings: L6, 96 h
Method in brief: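 L6 cells seeded at 2000 per well in RPMI 1640 with 10% FBS, 2 mM L-glutamine; after 24 h, 5000 trypomastigotes of the LacZ-expressing C2C4 line added. After 48 h, medium replaced with seven 3-fold dilutions (90–0.12 µg/mL) for 96 h.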

L6 = assay: Cytotoxicity against rat L6 cells after 72 hrs by Alamar blue assay; format: cell-based; settings: l6, 72 h
Method in brief: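 4 × 10^4 L6 cells per well in RPMI 1640 with 10% FBS and L-glutamine, exposed 72 h to seven 3-fold dilutions (90–0.12 µg/mL). Resazurin (Alamar Blue) added for 2 h, fluorescence read at ex 536/em 588 nm.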

Leishmania donovani = assay: Antileishmanial activity against Leishmania donovani (MHOM/ET/67/L82) amastigotes after 72 hrs; format: functional, organism-based; settings: MHOM/ET/67/L82, 72 h
Plasmodium falciparum = assay: Antimalarial activity against chloroquine and pyrimethamine-resistant Plasmodium falciparum K1 assessed as inhibition of [3H]hypoxanthine incorporation after 48 hrs by scintillation counting; format: functional, organism-based
Method in brief: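 K1 strain (chloroquine- and pyrimethamine-resistant) cultured in RPMI 1640 with 5% Albumax II, 0.2% w/v glucose, 0.03% L-glutamine. Two-fold dilution series from DMSO stocks, final DMSO ≤0.25%. 48 h at 37 °C, then 0.1 µCi [3H]-hypoxanthine added and incubated 24 h more. Freeze-stopped at -80 °C, harvested onto glass fiber filters, scintillation counted. IC50 calculated. Chloroquine as standard.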

[4] = tested on: Trypanosoma brucei rhodesiense; assay: Trypanocidal activity against Trypanosoma brucei rhodesiense STIB 900 after 72 hrs; format: functional, organism-based; settings: STIB 900, 72 h
Method in brief: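 Bloodstream forms (10^4 per well) in MEM with 25 mM HEPES, extra glucose, non-essential amino acids, 2-mercaptoethanol, pyruvate and 15% heat-inactivated horse serum; seven 3-fold dilutions from 90 to 0.12 µg/mL, 72 h at 37 °C, 5% CO2. Resazurin added for 2–4 h, fluorescence at ex 536/em 588 nm; melarsoprol as standard.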

| Compound | Activity [1] | Activity [2] | Activity [3] | IC50 (Trypanosoma cruzi) [µM] | Activity (L6) [µM] | IC50 (Leishmania donovani) [µM] | IC50 (Plasmodium falciparum) [µM] | IC50 [4] [µM] |
| --- | --- | --- | --- | --- | --- | --- | --- | --- |
| CC[C@@H](C(=O)C[C@@H](C)C1=C(O)C(=O)[C@@H]2[C@@H]3CC[C@H]4C[C@@H](O[C@@H]5O[C@H](C(=O)O)[C@@H](O)[C@H](O)[C@H]5O)CC[C@]4(C)[C@H]3CC[C@]12C)C(C)C | inactive | inactive | inactive | – | – | – | – | – |
| O=C(Cn1ccnc1[N+](=O)[O-])NCc1ccccc1 [BENZNIDAZOLE] | – | – | – | 2.64 | – | – | – | – |
| CC[C@@H](C(=O)C[C@@H](C)C1=C(O)C(=O)[C@@H]2[C@@H]3CC[C@H]4C[C@@H](O[C@@H]5O[C@H](C(=O)OC)[C@@H](O)[C@H](O)[C@H]5O[C@@H]5O[C@H](CO)[C@@H](O)[C@H](O)[C@H]5O)CC[C@]4(C)[C@H]3CC[C@]12C)C(C)C [METHYL ESTER PANDAROSIDE A] | inactive | inactive | inactive | > 120 | > 120 | 66.3 | > 25 | 114 |
| COC(=O)[C@H]1O[C@@H](O[C@H]2CC[C@@]3(C)[C@@H](CC[C@H]4[C@H]5C(=O)C(O)=C([C@H](C)CC(=O)CC(C)C)[C@@]5(C)CC[C@@H]43)C2)[C@H](O[C@@H]2O[C@H](CO)[C@@H](O)[C@H](O)[C@H]2O)[C@@H](O)[C@@H]1O [METHYL ESTER PANDAROSIDE C] | inactive | inactive | inactive | 100 | > 120 | 44.2 | > 25 | 61.4 |
| COC(=O)[C@H]1O[C@@H](O[C@H]2CC[C@@]3(C)[C@@H](CC[C@H]4[C@H]5C(=O)C(O)=C([C@H](C)CC(=O)CC(C)C)[C@@]5(C)CC[C@@H]43)C2)[C@H](O)[C@@H](O)[C@@H]1O [METHYL ESTER PANDAROSIDE D] | inactive | inactive | inactive | 21.6 | 106 | 13.7 | 5.1 | 40.4 |
| C=C(C(=O)C[C@@H](C)C1=C(O)C(=O)[C@@H]2C3=C(CC[C@]12C)[C@@]1(C)CC[C@H](O[C@@H]2O[C@H](C(=O)OC)[C@@H](O)[C@H](O[C@@H]4OC[C@@H](O)[C@H](O)[C@H]4O)[C@H]2O)C[C@@H]1CC3)C(C)C [METHYL ESTER PANDAROSIDE E] | inactive | inactive | inactive | 61.9 | 76.9 | 41.3 | 5.9 | 14.3 |
| COC(=O)[C@H]1O[C@@H](O[C@H]2CC[C@]3(C)C4=C(CC[C@H]3C2)[C@H]2C(=O)C(O)=C([C@H](C)CC(=O)[C@H](C)C(C)C)[C@@]2(C)CC4)[C@H](O)[C@@H](O[C@@H]2OC[C@@H](O)[C@H](O)[C@H]2O)[C@@H]1O [METHYL ESTER PANDAROSIDE F] | inactive | inactive | inactive | 25.1 | 42.1 | 26.8 | 9.9 | 54.4 |
| CC[C@@H](C(=O)C[C@@H](C)C1=C(O)C(=O)[C@@H]2[C@@H]3CC[C@H]4C[C@@H](O[C@@H]5O[C@H](C(=O)OC)[C@@H](O)[C@H](O[C@@H]6OC[C@@H](O)[C@H](O)[C@H]6O)[C@H]5O)CC[C@]4(C)[C@H]3CC[C@]12C)C(C)C [METHYL ESTER PANDAROSIDE H] | inactive | inactive | inactive | 36.1 | 43.3 | 16.5 | 10.2 | 19.9 |
| CC[C@@H](C(=O)C[C@@H](C)C1=C(O)C(=O)[C@@H]2[C@@H]3CC[C@H]4C[C@@H](O[C@@H]5O[C@H](C(=O)OC)[C@@H](O[C@H]6O[C@H](C)[C@@H](O)[C@H](O)[C@@H]6O)[C@H](O)[C@H]5O)CC[C@]4(C)[C@H]3CC[C@]12C)C(C)C [METHYL ESTER PANDAROSIDE I] | inactive | inactive | inactive | 21.7 | 59.6 | 28.7 | 13 | 27.2 |
| CC[C@@H](C(=O)C[C@@H](C)C1=C(O)C(=O)[C@@H]2[C@@H]3CC[C@H]4C[C@@H](O[C@@H]5O[C@H](C(=O)O)[C@@H](O)[C@H](O)[C@H]5O[C@@H]5O[C@H](CO)[C@@H](O)[C@H](O)[C@H]5O)CC[C@]4(C)[C@H]3CC[C@]12C)C(C)C [PANDAROSIDE A] | inactive | inactive | inactive | 52.2 | 48.9 | 19.7 | 17.6 | 9.1 |
| CC(C)CC(=O)C[C@@H](C)C1=C(O)C(=O)[C@@H]2[C@@H]3CC[C@H]4C[C@@H](O[C@@H]5O[C@H](C(=O)O)[C@@H](O)[C@H](O)[C@H]5O[C@@H]5O[C@H](CO)[C@@H](O)[C@H](O)[C@H]5O)CC[C@]4(C)[C@H]3CC[C@]12C [PANDAROSIDE C] | inactive | inactive | inactive | > 120 | > 120 | > 120 | > 25 | 66.4 |
| CC(C)CC(=O)C[C@@H](C)C1=C(O)C(=O)[C@@H]2[C@@H]3CC[C@H]4C[C@@H](O[C@@H]5O[C@H](C(=O)O)[C@@H](O)[C@H](O)[C@H]5O)CC[C@]4(C)[C@H]3CC[C@]12C [PANDAROSIDE D] | inactive | inactive | inactive | 80.8 | 96.6 | 31 | 13.5 | 15.3 |
| C=C(C(=O)C[C@@H](C)C1=C(O)C(=O)[C@@H]2C3=C(CC[C@]12C)[C@@]1(C)CC[C@H](O[C@@H]2O[C@H](C(=O)O)[C@@H](O)[C@H](O[C@@H]4OC[C@@H](O)[C@H](O)[C@H]4O)[C@H]2O)C[C@@H]1CC3)C(C)C [PANDAROSIDE E] | inactive | inactive | inactive | 71.6 | 40.9 | 15.9 | 13.8 | 9.4 |
| CC(C)[C@@H](C)C(=O)C[C@@H](C)C1=C(O)C(=O)[C@@H]2C3=C(CC[C@]12C)[C@@]1(C)CC[C@H](O[C@@H]2O[C@H](C(=O)O)[C@@H](O)[C@H](O[C@@H]4OC[C@@H](O)[C@H](O)[C@H]4O)[C@H]2O)C[C@@H]1CC3 [PANDAROSIDE F] | inactive | inactive | inactive | 20.3 | 10.8 | 4.3 | 5.7 | 2.4 |
| CC[C@@H](C(=O)C[C@@H](C)C1=C(O)C(=O)[C@@H]2C3=CC[C@H]4C[C@@H](O[C@@H]5O[C@H](C(=O)O)[C@@H](O)[C@H](O[C@@H]6OC[C@@H](O)[C@H](O)[C@H]6O)[C@H]5O)CC[C@]4(C)[C@H]3CC[C@]12C)C(C)C [PANDAROSIDE G] | inactive | inactive | inactive | 9.7 | 5.4 | 1.3 | 2.5 | 0.8 |
| COc1cc([C@@H]2c3cc4c(cc3[C@H](O)[C@H]3COC(=O)[C@H]23)OCO4)cc(OC)c1OC [PODOFILOX] | – | – | – | – | 0.012 | – | – | – |
